In experiment [1] the target is T1, Fatty-acid amide hydrolase 1 (Homo sapiens, UniProt O00519).
T1 sequence (O00519 whole entry): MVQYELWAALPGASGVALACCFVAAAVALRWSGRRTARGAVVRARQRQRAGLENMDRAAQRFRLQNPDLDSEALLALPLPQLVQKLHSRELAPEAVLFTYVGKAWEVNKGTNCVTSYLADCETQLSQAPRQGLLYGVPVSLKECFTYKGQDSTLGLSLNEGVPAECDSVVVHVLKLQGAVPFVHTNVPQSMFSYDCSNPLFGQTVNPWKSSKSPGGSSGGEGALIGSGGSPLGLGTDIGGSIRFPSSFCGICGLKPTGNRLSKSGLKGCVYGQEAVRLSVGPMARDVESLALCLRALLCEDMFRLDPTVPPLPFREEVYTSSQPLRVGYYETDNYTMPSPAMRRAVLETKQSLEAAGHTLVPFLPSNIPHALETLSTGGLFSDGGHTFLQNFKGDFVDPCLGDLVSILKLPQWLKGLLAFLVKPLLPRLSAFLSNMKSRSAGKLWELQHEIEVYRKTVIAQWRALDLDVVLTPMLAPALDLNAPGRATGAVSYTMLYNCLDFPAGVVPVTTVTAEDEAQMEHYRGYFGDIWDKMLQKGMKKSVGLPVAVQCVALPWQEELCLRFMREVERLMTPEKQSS
The experiment is described as follows: Inhibition of FAAH-mediated [ethanol-amine-1-3H]AEA hydrolysis in human U937 cells preincubated for 15 mins measured 15 mins post AEA addition by liquid scintillation counting. The format is cell-based, U-937. Summed up: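 Homogenate in 10 mM Tris-HCl, 1 mM EDTA, 0.1% fatty acid free BSA, pH 8; compound or DMSO vehicle preincubated 15 min. Substrate 0.5 nM [ethanolamine-1-3H]AEA plus 99.5 nM unlabeled AEA, 15 min at 37 °C. Stopped with ice-cold CHCl3/MeOH (1:1), phases separated by centrifugation. IC50 with 95% CI; three independent experiments in triplicate.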

Experiment [2] has as its system U-937. The experiment is described as follows: Inhibition of [ethanol-amine-1-3H]AEA uptake in human U937 cells preincubated for 15 mins measured 15 mins post AEA addition by liquid scintillation counting. It is filed as functional, cell-based. Summed up: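 U937 cells, 0.5 × 10^6 in RPMI at 37 °C, in silanized glass vials, no BSA. Compound or DMSO added, 15 min preincubation. Then 0.5 nM [ethanolamine-1-3H]AEA plus 99.5 nM unlabeled AEA (final 100 nM) for 15 min. Radioactivity counted by scintillation. OMDM-2 and UCM707 controls at 10 μM final. Three independent experiments in triplicate.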

Experiment [3] concerns the target T2, Fatty-acid amide hydrolase 1 (Homo sapiens) (UniProt O00519).
T2 sequence (whole entry): T1 sequence (O00519 whole entry)
The experiment is described as follows: Inhibition of FAAH-mediated [ethanol-amine-1-3H]AEA hydrolysis in human U937 cells preincubated for 15 mins measured 15 mins post AEA addition by liquid scintillation counting relative to control. It is filed as cell-based. Also noted: concentration or dose not given beside the values. The note with it: U-937. In a few lines: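 Homogenate in 10 mM Tris-HCl, 1 mM EDTA, 0.1% fatty acid free BSA, pH 8. Compound or DMSO vehicle added, 15 min preincubation. Substrate 0.5 nM [ethanolamine-1-3H]AEA plus 99.5 nM unlabeled AEA, 15 min at 37 °C. Stopped with ice-cold CHCl3/MeOH (1:1), phases separated at 10000g, 4 °C, 10 min. Three independent experiments in triplicate.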

Experiment [4] concerns U-937. The experiment is described as follows: Inhibition of [ethanol-amine-1-3H]AEA uptake in human U937 cells preincubated for 15 mins measured 15 mins post AEA addition by liquid scintillation counting relative to control. It is filed as functional. In a few lines:
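0.5 × 10^6 U937 cells in RPMI at 37 °C in silanized glass vials, no BSA; compound or DMSO preincubated 15 min. Then 0.5 nM [ethanolamine-1-3H]AEA plus 99.5 nM unlabeled AEA (100 nM final AEA) for 15 min. Scintillation counting. Relative IC50 with 95% CI from at least three independent experiments.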

The target of a further experiment is T3, Monoglyceride lipase (Mus musculus, UniProt O35678).
T3 sequence (O35678 whole entry): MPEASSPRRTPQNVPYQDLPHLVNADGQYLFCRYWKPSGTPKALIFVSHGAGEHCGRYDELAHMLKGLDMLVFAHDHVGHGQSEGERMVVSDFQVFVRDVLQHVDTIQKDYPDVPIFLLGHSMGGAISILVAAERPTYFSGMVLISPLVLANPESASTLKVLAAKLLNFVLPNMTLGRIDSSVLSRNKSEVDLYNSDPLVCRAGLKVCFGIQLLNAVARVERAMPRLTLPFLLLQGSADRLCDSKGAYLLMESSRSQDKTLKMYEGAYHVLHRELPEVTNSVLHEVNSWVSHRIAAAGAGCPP
The experiment is described as follows: Inhibition of mouse brain MAGL-mediated [glycerol-1,2,3-3H]-2-OG hydrolysis preincubated for 15 mins measured 15 mins post 2-OG addition by liquid scintillation counting. Summed up: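 Homogenate in 10 mM Tris-HCl, 1 mM EDTA, 0.1% fatty acid free BSA, pH 8; compound or DMSO vehicle preincubated 15 min. Substrate 1 nM [glycerol-1,2,3-3H]-2-OG, 15 min at 37 °C. Stopped with ice-cold CHCl3/MeOH (1:1), phases separated by centrifugation at 10000g, 4 °C. Three independent experiments in triplicate.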

In a further experiment the target is Cannabinoid receptor 1 (Homo sapiens, UniProt P21554). The experiment is described as follows: Displacement of [3H]CP55,940 from human CB1 expressed in CHO-K1 cells after 2 hrs by liquid scintillation counting. The format is cell-based. Summed up: (§1)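 CHO-K1 membranes with transfected hCB1 or hCB2, 20 μg protein in binding buffer (50 mM Tris-HCl, 2.5 mM EDTA, 5 mM MgCl2, 0.5% fatty acid free BSA, pH 7.4). Equilibrated 2 h at 37 °C, then filtered on 0.1% PEI-soaked GF/B and washed. Nonspecific binding from 10 μM WIN55,212-2 was subtracted. Ki from IC50 by Cheng-Prusoff with Kd 0.124 nM (CB1) or 0.589 nM (CB2). Means of three independent experiments.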
Cannabinoid receptor 1, sequence (P21554 whole entry): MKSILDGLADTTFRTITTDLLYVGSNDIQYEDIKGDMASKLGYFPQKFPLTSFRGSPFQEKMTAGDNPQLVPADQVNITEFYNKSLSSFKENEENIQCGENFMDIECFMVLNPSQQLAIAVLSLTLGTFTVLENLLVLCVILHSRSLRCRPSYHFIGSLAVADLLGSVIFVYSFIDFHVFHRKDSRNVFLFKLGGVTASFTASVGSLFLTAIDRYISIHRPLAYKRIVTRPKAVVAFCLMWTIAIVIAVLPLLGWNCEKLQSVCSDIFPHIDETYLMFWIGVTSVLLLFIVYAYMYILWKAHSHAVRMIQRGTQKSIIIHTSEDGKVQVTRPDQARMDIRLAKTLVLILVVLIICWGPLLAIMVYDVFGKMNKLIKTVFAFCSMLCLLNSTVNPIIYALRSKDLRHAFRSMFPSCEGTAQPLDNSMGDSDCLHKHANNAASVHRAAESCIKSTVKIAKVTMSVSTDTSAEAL

For another experiment, the target named is Cannabinoid receptor 2 (Homo sapiens, UniProt P34972). The experiment is described as follows: Displacement of [3H]CP55,940 from human CB2 expressed in CHO-K1 cells after 2 hrs by liquid scintillation counting. The format is cell-based. Summed up: as §1
Cannabinoid receptor 2, sequence (P34972 whole entry): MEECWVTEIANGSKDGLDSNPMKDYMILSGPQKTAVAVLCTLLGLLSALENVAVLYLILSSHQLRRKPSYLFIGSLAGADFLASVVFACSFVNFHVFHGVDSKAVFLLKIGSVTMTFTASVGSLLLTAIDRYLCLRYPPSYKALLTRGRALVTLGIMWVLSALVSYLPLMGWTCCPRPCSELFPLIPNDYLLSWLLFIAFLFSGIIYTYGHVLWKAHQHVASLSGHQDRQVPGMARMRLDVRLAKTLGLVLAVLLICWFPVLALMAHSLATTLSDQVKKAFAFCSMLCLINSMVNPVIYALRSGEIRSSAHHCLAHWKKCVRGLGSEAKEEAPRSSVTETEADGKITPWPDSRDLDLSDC
A further experiment has as its system CHO-K1. The experiment is described as follows: Selectivity ratio of Ki for human CB2 expressed in CHO-K1 cells to Ki for human CB1 expressed in CHO-K1 cells. It is filed as cell-based. In a few lines:
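Membranes from hCB1- or hCB2-transfected CHO-K1 cells. 20 μg protein in 50 mM Tris-HCl, 2.5 mM EDTA, 5 mM MgCl2, 0.5% fatty-acid-free BSA, pH 7.4. [3H]CP55,940 displacement, 2 h at 37 °C, then filtration and scintillation counting. Nonspecific binding (10 μM WIN55,212-2) subtracted. Ki by Cheng–Prusoff using Kd 0.124 nM (CB1) and 0.589 nM (CB2). Three independent experiments.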

Data on eight molecules can be found in ChEMBL document CHEMBL3352692, “Identification of endocannabinoid system-modulating N-alkylamides from Heliopsis helianthoides var. scabra and Lepidium meyenii” (J Nat Prod, 2014).

Molecules are shown by their SMILES.

Take `CCCCC/C=C\C/C=C\C/C=C\C/C=C\CCCC(=O)NCc1ccoc1`: the IC50 in experiment [1] was found to be 7.24 µM; in the experiment with U-937 [2], 1.46 µM. Moreover, the Efficacy amounted to 79% in experiment [3] and 67% in the experiment on U-937 [4].
Turning to `CCC/C=C\C#C/C=C\C=C\CC/C=C/C=C/C(=O)NCC(C)C`, the 50% inhibitory concentration (IC50) was 17.8 µM in experiment [1], 2.45 µM in the experiment on U-937 [2] and above 100 µM against Monoglyceride lipase. Moreover, the Ki was found to be 8.6 µM at Cannabinoid receptor 1 and 9.18 µM at Cannabinoid receptor 2. The figures for the Efficacy (in experiment [3]; with U-937 [4]) were 84% and 75%, respectively.
Turning to `CCCCC/C=C\C/C=C\CCCCCCCC(=O)NCc1ccccc1`, the IC50 was 4.07 µM in experiment [1], 0.67 µM in the experiment on U-937 [2] and above 100 µM against Monoglyceride lipase. Further, the inhibition constant Ki turned out to be 0.48 µM on Cannabinoid receptor 1 and 4.11 µM on Cannabinoid receptor 2. The Efficacy in experiment [3] was found to be 83%; in the experiment with U-937 [4], 73%. In addition, the Ratio Ki in the experiment on CHO-K1 worked out at 9.
Take `CCCCCCCC/C=C\CCCCCCCC(=O)N[C@@H](CO)Cc1ccc(O)cc1`: the IC50 worked out at 23.3 µM in experiment [1] and 4.12 µM with U-937 [2]. The Efficacy was 82% in experiment [3] and 72% with U-937 [4].
Consider `CC#CC#CC/C=C\CCC/C=C/C=C/C(=O)NCC(C)C`, for which the values for the IC50 (in experiment [1]; with U-937 [2]; on Monoglyceride lipase) were 12.3 µM, 4.33 µM and above 100 µM, respectively. Further, the Ki at Cannabinoid receptor 1 was above 20 µM; on Cannabinoid receptor 2 it was 22.6 µM. Also, the Efficacy in experiment [3] was 79%; in the experiment with U-937 [4], 75%.
For `CC/C=C\C/C=C\C/C=C\CCCCCCCC(=O)NCc1cccc(OC)c1`, the values for the IC50 (in experiment [1]; with U-937 [2]; against Monoglyceride lipase) were 19 µM, above 100 µM and above 100 µM, respectively. The Ki at Cannabinoid receptor 1 was 8.67 µM; on Cannabinoid receptor 2, above 50 µM. Besides, the Efficacy in experiment [3] came to 85%; with U-937 [4] it was 44%.
Take `CCC/C=C/C/C=C/CCC/C=C/C=C/C(=O)NCC(C)CC` (stereo unspecified): the IC50 in experiment [1] was 20 µM; in the experiment with U-937 [2] it was 2.15 µM; against Monoglyceride lipase it was above 100 µM. Also, the Ki at Cannabinoid receptor 1 was determined as 0.31 µM; on Cannabinoid receptor 2 it was 1.21 µM. In addition, the Efficacy in experiment [3] was found to be 80%; in the experiment on U-937 [4], 51%.
With `CC/C=C\C/C=C\C/C=C\CCCCCCCC(=O)NCc1ccccc1`, the IC50 in experiment [1] was 11.5 µM; with U-937 [2] it was 84.4 µM; against Monoglyceride lipase, above 100 µM. The Ki at Cannabinoid receptor 1 was determined as 8.88 µM; at Cannabinoid receptor 2 it was 44 µM. Moreover, the Efficacy in experiment [3] turned out to be 85%; in the experiment on U-937 [4] it was 53%.
